Measurements from ChEMBL document CHEMBL4342500, “Modulating Heparanase Activity: Tuning Sulfation Pattern and Glycosidic Linkage of Oligosaccharides” (J Med Chem, 2020).
Calls of active or inactive are those of the source. The rule behind the calls is not given here.

Experiments:
Heparanase = target: T1, Heparanase (Homo sapiens, UniProt Q9Y251); assay: Inhibition of heparanase (unknown origin) using biotin-heparan sulfate-Eu cryptate as substrate preincubated for 10 mins followed by substrate addition and measured after 60 mins by TR-FRET assay
T1 sequence (Q9Y251 whole entry): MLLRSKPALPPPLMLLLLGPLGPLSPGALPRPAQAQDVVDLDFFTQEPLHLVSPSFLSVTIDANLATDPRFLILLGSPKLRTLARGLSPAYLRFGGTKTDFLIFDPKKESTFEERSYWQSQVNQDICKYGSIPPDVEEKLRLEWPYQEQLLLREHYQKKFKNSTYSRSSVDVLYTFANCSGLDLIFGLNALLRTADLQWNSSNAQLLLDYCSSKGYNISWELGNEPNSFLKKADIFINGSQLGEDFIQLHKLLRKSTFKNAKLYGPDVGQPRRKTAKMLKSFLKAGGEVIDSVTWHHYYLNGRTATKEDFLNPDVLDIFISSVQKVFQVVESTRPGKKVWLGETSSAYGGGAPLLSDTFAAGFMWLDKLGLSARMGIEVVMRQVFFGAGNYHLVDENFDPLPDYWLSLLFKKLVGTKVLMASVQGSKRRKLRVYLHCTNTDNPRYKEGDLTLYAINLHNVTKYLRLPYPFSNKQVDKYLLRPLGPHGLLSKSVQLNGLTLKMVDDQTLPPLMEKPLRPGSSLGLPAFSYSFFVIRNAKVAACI

Coagulation factor X = Coagulation factor X (Homo sapiens, UniProt P00742); assay: Inhibition of coagulation factor 10a (unknown origin) incubated for 2 mins in presence of AT3 by chromogenic substrate based […] assay
Sequence of Coagulation factor X (P00742 41-179 limits assumed): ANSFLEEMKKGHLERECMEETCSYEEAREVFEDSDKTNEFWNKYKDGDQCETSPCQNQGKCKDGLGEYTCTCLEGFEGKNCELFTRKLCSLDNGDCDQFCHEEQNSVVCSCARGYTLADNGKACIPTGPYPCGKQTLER
Sequence of Coagulation factor X (P00742 235-488 limits assumed): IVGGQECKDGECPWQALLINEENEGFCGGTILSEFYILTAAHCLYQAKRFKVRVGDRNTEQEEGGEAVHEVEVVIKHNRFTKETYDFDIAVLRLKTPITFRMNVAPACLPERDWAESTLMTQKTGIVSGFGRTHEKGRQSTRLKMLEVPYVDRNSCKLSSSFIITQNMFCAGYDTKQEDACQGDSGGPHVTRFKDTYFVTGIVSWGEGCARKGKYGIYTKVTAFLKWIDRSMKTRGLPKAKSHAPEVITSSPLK
Method in brief: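 Two-stage chromogenic anti-FXa: sample (heparin 0.002-500 nM or trisaccharide 3.9-4000 nM) with ATIII (0.04 IU), 2 min at 37 °C; FXa (0.32 μg) added, 2 min at 37 °C; chromogenic substrate added, stopped after 2 min with citric acid (20 g/L). Absorbance at 405 nm in triplicate, minus reverse-order sample blank.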

Platelet factor 4 = target: T2, Platelet factor 4 (Homo sapiens, UniProt P02776); assay: Binding affinity to PF4 (unknown origin) by BLI assay
T2 sequence (P02776 whole entry): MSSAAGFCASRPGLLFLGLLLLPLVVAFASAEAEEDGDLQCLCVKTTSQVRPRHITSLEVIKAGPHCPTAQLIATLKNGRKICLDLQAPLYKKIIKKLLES
Method in brief: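 PF4 (100 nM) mixed with ligand (0.08-250 μM trisaccharide; heparin 0.4-400 nM); free PF4 probed against biotin-heparin (5 μg/mL, 18 kDa) loaded on streptavidin biosensors. Mass-transport conditions; response fitted to a solution-affinity equation.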

[1] = target: T3, Heparanase (Homo sapiens) (UniProt Q9Y251); assay: Inhibition of heparanase (unknown origin) assessed as reduction in ROS-mediated SOD1 mRNA level in mouse MIN6 cells co-incubated with heparanase-producing CHO cells at 15 uM incubated for 24 hrs by qRT-PCR analysis; format: cell-based
T3 sequence (whole entry): T1 sequence (Q9Y251 whole entry)
Method in brief: (§1)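 MIN6 cells grown in high-glucose DMEM/10% FBS/50 μM β-mercaptoethanol, cultured at ~50% confluency in conditioned medium from heparanase-producing or control CHO cells with PBS vehicle or inhibitor for 24 h. Total RNA extracted with Trizol; cDNA made from 500 ng RNA; transcripts measured by quantitative real-time PCR.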

Prothrombin = Prothrombin (Homo sapiens, UniProt P00734); assay: Inhibition of coagulation factor 2a (unknown origin) incubated for 2 mins in presence of AT3 by chromogenic substrate based […] assay
Method in brief: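 Two-stage chromogenic anti-FIIa: sample (heparin 0.002-500 nM or trisaccharide 3.9-4000 nM) with ATIII (0.01 IU), 2 min at 37 °C; FIIa (1.2 nkat) added, 2 min at 37 °C; chromogenic substrate added, stopped after 2 min with citric acid (20 g/L). A405 read in triplicate; reverse-order sample blank subtracted.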

[2] = target: T3, Heparanase (Homo sapiens); assay: Inhibition of human recombinant heparanase assessed as reduction in [35S] labeled ECM degradation at 50 ug/ml incubated for 5 hrs relative to control
Method in brief: (§2)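 [35S]sulfate-labeled ECM on 35 mm dishes incubated 5 h at 37 °C with recombinant human heparanase (0.5 ng/ml), with or without inhibitor, in 1 ml containing 50 mM NaCl, 1 mM DTT, 1 mM CaCl2, 10 mM phosphate-citrate pH 6.0. Released material gel-filtered on Sepharose 6B, eluted with PBS; 0.2 ml fractions counted for radioactivity.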

MIN6 [3] = assay: Inhibition of heparanase (unknown origin) assessed as reduction in ROS production in mouse MIN6 cells co-incubated with heparanase-producing CHO cells at 15 uM incubated for 24 hrs by mitochondrial ROS probe staining based fluorescence microscopic method; format: functional, cell-based
Method in brief: (§3)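 MIN6 mouse insulinoma cells in high-glucose DMEM, 10% FBS, 50 μM β-mercaptoethanol, seeded in 4-well slide chambers. At ~50% confluency, switched to conditioned medium from heparanase-producing or control CHO cells and given PBS vehicle or inhibitor for 24 h. Stained with mitochondrial ROS tracker (100 nM); fluorescence imaged by microscopy and extent/intensity quantified.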

MIN6 [4] = assay: Inhibition of ROS production in mouse MIN6 cells assessed as reduction in ERO1alpha mRNA level at 15 uM incubated for 24 hrs by qRT-PCR analysis; format: functional, cell-based; method in brief: as §1
MIN6 [5] = assay: Inhibition of ROS production in mouse MIN6 cells assessed as reduction in SOD1 mRNA level at 15 uM incubated for 24 hrs by qRT-PCR analysis; format: functional, cell-based; method in brief: as §1
[6] = target: T3, Heparanase (Homo sapiens); assay: Inhibition of human recombinant heparanase assessed as reduction in [35S] labeled ECM degradation at 10 ug/ml incubated for 5 hrs relative to control; method in brief: as §2
MIN6 [7] = assay: Inhibition of ROS production in mouse MIN6 cells at 15 uM incubated for 24 hrs by mitochondrial ROS probe staining based fluorescence microscopic method; format: functional, cell-based; method in brief: as §3
[8] = target: T3, Heparanase (Homo sapiens); assay: Inhibition of heparanase (unknown origin) assessed as reduction in ROS-mediated ERO1alpha mRNA level in mouse MIN6 cells co-incubated with heparanase-producing CHO cells at 15 uM incubated for 24 hrs by qRT-PCR analysis; format: cell-based; method in brief: as §1

O=C(O)[C@H]1O[C@@H](O[C@H]2[C@H](O)[C@@H](NS(=O)(=O)O)[C@H](OCCNS(=O)(=O)O)O[C@@H]2COS(=O)(=O)O)[C@H](O)[C@@H](O)[C@@H]1O[C@H]1O[C@H](COS(=O)(=O)O)[C@@H](O)[C@H](O)[C@H]1NS(=O)(=O)O
IC50 (Heparanase): 42.1 µM

CO[C@H]1O[C@H](COS(=O)(=O)O)[C@@H](O[C@@H]2O[C@@H](C(=O)O)[C@@H](O[C@H]3O[C@H](COS(=O)(=O)O)[C@@H](O[C@@H]4O[C@H](C(=O)O)[C@@H](O[C@H]5O[C@H](COS(=O)(=O)O)[C@@H](O)[C@H](O)[C@H]5NS(=O)(=O)O)[C@H](O)[C@H]4O)[C@H](OS(=O)(=O)O)[C@H]3NS(=O)(=O)O)[C@H](O)[C@H]2OS(=O)(=O)O)[C@H](O)[C@H]1NS(=O)(=O)O [FONDAPARINUX]
IC50 (Coagulation factor X): 0.011 µM

O=C(O)[C@H]1O[C@@H](O[C@H]2[C@H](O)[C@@H](NS(=O)(=O)O)[C@@H](OCCNS(=O)(=O)O)O[C@@H]2COS(=O)(=O)O)[C@H](O)[C@@H](O)[C@@H]1O[C@H]1O[C@H](COS(=O)(=O)O)[C@@H](O)[C@H](O)[C@H]1NS(=O)(=O)O
IC50 (Coagulation factor X): > 2 µM | Kd (Platelet factor 4): 16 µM | inhibition [1]: Active | IC50 (Prothrombin): > 2 µM | inhibition [2]: 100% | IC50 (Heparanase): 0.393 µM | inhibition (MIN6 [3]): Active | inhibition (MIN6 [4]): Active | inhibition (MIN6 [5]): Active | inhibition [6]: 50% | inhibition (MIN6 [7]): Active | inhibition [8]: Active
